Laboratory results taken from ChEMBL document CHEMBL2390947, “New insight into adenosine receptors selectivity derived from a novel series of [5-substituted-4-phenyl-1,3-thiazol-2-yl] benzamides and furamides” (Eur J Med Chem, 2013).

Assays:
Adenosine receptor A3 = target: T1, Adenosine receptor A3 (Homo sapiens, UniProt P0DMS8); assay: Displacement of [3H]HEMADO from human adenosine A3 receptor expressed in CHO cells; format: cell-based
T1 sequence (P0DMS8 whole entry): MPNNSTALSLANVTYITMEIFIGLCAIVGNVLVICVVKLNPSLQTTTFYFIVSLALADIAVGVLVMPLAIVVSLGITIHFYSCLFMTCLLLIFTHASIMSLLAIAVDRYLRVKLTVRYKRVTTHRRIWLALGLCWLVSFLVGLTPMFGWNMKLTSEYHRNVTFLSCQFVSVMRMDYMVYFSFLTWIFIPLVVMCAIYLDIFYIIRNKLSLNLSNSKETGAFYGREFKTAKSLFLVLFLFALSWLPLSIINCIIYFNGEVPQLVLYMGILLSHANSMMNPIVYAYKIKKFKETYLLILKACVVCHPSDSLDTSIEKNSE
Summary of the method: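 Human A3 receptor binding in membranes from stably transfected CHO cells (low-speed then 100,000 × g pellet, stored at -80 °C). Radioligand was the agonist [3H]HEMADO at 1 nM; non-specific binding measured with 100 µM R-PIA. Ki values derived from competition experiments.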

Adenosine receptor A1 = target: T2, Adenosine receptor A1 (Homo sapiens, UniProt P30542); assay: Displacement of [3H]CCPA from human adenosine A1 receptor expressed in CHO cells; format: cell-based
T2 sequence (P30542 whole entry): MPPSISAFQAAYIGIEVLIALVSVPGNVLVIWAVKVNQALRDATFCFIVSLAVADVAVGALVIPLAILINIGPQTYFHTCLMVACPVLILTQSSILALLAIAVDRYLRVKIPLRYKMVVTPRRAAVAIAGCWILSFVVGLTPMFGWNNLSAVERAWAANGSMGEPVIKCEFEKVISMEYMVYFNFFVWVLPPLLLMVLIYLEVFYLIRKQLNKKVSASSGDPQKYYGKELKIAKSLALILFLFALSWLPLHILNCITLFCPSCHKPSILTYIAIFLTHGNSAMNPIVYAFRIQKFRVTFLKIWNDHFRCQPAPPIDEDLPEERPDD
Summary of the method: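 Agonist radioligand competition on membranes from CHO cells stably transfected with human A1 receptor (1000 × g spin to clear debris, crude membranes pelleted at 100,000 × g, stored at -80 °C). Tracer 1 nM [3H]CCPA; non-specific binding defined with 1 mM theophylline. Ki computed from competition curves.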

Adenosine receptor A2a = Adenosine receptor A2a (Homo sapiens, UniProt P29274); assay: Displacement of [3H]NECA from human adenosine A2A receptor expressed in CHO cells; format: cell-based
Summary of the method: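 Membranes prepared from stably transfected CHO cells expressing human A2A receptor by two-step centrifugation (1000 × g, then 100,000 × g), frozen and kept at -80 °C. Competition against 30 nM [3H]NECA, with 100 µM R-PIA for non-specific binding. Ki obtained by competition-curve fitting.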

Adenosine receptor A2b = target: T3, Adenosine receptor A2b (Homo sapiens, UniProt P29275); assay: Antagonist activity at human adenosine A2B receptor expressed in CHO cells assessed as inhibition of NECA-stimulated adenylyl cyclase activity; format: functional, cell-based
T3 sequence (P29275 whole entry): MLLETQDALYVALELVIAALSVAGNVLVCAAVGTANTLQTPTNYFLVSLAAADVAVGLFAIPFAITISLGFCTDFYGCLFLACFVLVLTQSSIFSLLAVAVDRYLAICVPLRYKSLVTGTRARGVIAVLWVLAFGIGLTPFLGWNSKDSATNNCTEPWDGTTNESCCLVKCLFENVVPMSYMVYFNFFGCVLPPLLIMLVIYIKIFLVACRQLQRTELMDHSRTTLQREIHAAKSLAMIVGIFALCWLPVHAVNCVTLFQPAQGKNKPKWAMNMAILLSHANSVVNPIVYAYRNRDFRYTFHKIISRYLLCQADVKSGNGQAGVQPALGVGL
Summary of the method: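 Affinity at human A2B receptor taken from inhibition of NECA-stimulated adenylyl cyclase activity. Membranes from stably transfected CHO cells were obtained by a single high-speed spin of the homogenate, resuspended in 50 mM Tris/HCl pH 7.4 and used at once.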

Homo sapiens [1] = species: Homo sapiens; assay: Selectivity ratio of Ki for human adenosine A3 receptor to Ki for human adenosine A2A receptor
Homo sapiens [2] = species: Homo sapiens; assay: Selectivity ratio of Ki for human adenosine A1 receptor to Ki for human adenosine A2A receptor
Homo sapiens [3] = species: Homo sapiens; assay: Selectivity ratio of Ki for human adenosine A2A receptor to Ki for human adenosine A2B receptor
Homo sapiens [4] = species: Homo sapiens; assay: Selectivity ratio of Ki for human adenosine A1 receptor to Ki for human adenosine A2B receptor
[5] = target: T4, Adenosine receptors; A1 & A3 (Homo sapiens) (UniProt P30542+P0DMS8); assay: Selectivity ratio of Ki for human adenosine A3 receptor to Ki for human adenosine A1 receptor
Homo sapiens [6] = species: Homo sapiens; assay: Selectivity ratio of Ki for human adenosine A2A receptor to Ki for human adenosine A1 receptor
Homo sapiens [7] = species: Homo sapiens; assay: Selectivity ratio of Ki for human adenosine A2B receptor to Ki for human adenosine A3 receptor
Homo sapiens [8] = species: Homo sapiens; assay: Selectivity ratio of Ki for human adenosine A2A receptor to Ki for human adenosine A3 receptor
[9] = target: T4, Adenosine receptors; A1 & A3 (Homo sapiens); assay: Selectivity ratio of Ki for human adenosine A1 receptor to Ki for human adenosine A3 receptor
[10] = system: adenosine A3/A2A receptor ratio (Homo sapiens); assay: Selectivity ratio of Ki for human adenosine A2A receptor to Ki for human adenosine A3 receptor

Adenosine receptor A2a, sequence (P29274 whole entry): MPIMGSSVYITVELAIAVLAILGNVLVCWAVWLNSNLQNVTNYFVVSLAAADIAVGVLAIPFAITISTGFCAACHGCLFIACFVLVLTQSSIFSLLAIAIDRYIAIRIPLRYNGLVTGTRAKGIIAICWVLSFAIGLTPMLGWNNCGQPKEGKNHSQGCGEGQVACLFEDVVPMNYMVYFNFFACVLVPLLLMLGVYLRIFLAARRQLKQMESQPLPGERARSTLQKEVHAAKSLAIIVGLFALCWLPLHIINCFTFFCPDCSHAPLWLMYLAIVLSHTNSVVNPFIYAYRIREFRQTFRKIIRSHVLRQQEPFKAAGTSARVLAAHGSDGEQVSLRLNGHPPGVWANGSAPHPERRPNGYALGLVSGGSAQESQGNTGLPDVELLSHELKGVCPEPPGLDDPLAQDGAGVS

SMILES	Ki (Adenosine receptor A3)	Ki (Adenosine receptor A1)	Ki (Adenosine receptor A2a)	Ki (Adenosine receptor A2b)	also measured
Cc1sc2nc(-c3sc(NC(=O)c4ccco4)nc3-c3ccccc3)[nH]c(=O)c2c1C	> 10 µM	> 10 µM	> 100 µM	> 10 µM	–
COc1ccc(C(=O)Nc2nc(-c3ccccc3)c(C(=O)c3ccccn3)s2)cc1	0.201 µM	0.688 µM	0.128 µM	> 10 µM	Ratio Ki (Homo sapiens [1]): 1.6; Ratio Ki (Homo sapiens [2]): 5.7
CN(C)c1nc(N)nc(-c2sc(NC(=O)c3ccccc3)nc2-c2ccccc2)n1	0.567 µM	0.801 µM	0.327 µM	> 10 µM	–
O=C(Nc1nc(-c2ccccc2)c(-c2ccccn2)s1)c1ccco1	2.04 µM	0.276 µM	0.193 µM	0.841 µM	Ratio Ki (Homo sapiens [3]): 0.23; Ratio Ki (Homo sapiens [4]): 0.33
Cc1ccc(C(=O)Nc2nc(-c3ccccc3)c(-c3nc(N)nc(N(C)C)n3)s2)cc1	0.816 µM	3.63 µM	0.562 µM	> 30 µM	–
COc1ccc(C(=O)Nc2nc(-c3ccccc3)c(-c3nc(N)c4c5c(sc4n3)CCCC5)s2)cc1	> 10 µM	> 10 µM	> 10 µM	> 10 µM	–
O=C(Nc1nc(-c2ccccc2)c(-c2ccncc2)s1)c1ccco1	0.00936 µM	0.00058 µM	0.00665 µM	0.00278 µM	Ratio Ki [5]: 16; Ratio Ki (Homo sapiens [6]): 11
O=C(Nc1nc(-c2ccccc2)c(-c2nc3ccccc3c(=O)[nH]2)s1)c1ccco1	3.93 µM	> 10 µM	8.78 µM	> 10 µM	–
Nc1nc(-c2sc(NC(=O)c3ccccc3)nc2-c2ccccc2)nc2sc3c(c12)CCCC3	> 10 µM	> 10 µM	> 10 µM	> 10 µM	–
Cc1sc2nc(-c3sc(NC(=O)c4ccccc4)nc3-c3ccccc3)nc(N)c2c1C	0.676 µM	7.24 µM	4.87 µM	> 10 µM	–
CN(C)c1nc(N)nc(-c2sc(NC(=O)c3ccco3)nc2-c2ccccc2)n1	0.918 µM	0.536 µM	0.179 µM	8 µM	Ratio Ki (Homo sapiens [2]): 3; Ratio Ki [10]: 5
Cc1ccc(C(=O)Nc2nc(-c3ccccc3)c(-c3nc(N)c4c(C)c(C)sc4n3)s2)cc1	1.38 µM	> 30 µM	> 30 µM	> 10 µM	–
COc1ccc(C(=O)Nc2nc(-c3ccccc3)c(-c3nc(N)nc(N(C)C)n3)s2)cc1	2.64 µM	10.4 µM	2.01 µM	> 10 µM	–
COc1ccc(C(=O)Nc2nc(-c3ccccc3)c(-c3nc(N)c4c(C)c(C)sc4n3)s2)cc1	2.47 µM	> 100 µM	> 30 µM	> 10 µM	–

Now from value to compound, other results behind:

Ki (Adenosine receptor A3)	Ki (Adenosine receptor A1)	Ki (Adenosine receptor A2a)	Ki (Adenosine receptor A2b)	SMILES	also measured
1.87 µM	0.177 µM	0.552 µM	> 10 µM	O=C(Nc1nc(-c2ccccc2)c(C(=O)c2cccnc2)s1)c1ccco1	–
> 10 µM	> 10 µM	> 10 µM	> 10 µM	COc1ccc(C(=O)Nc2nc(-c3ccccc3)c(C(=O)c3cccnc3)s2)cc1	–
0.951 µM	0.406 µM	0.0747 µM	9.11 µM	O=C(Nc1nc(-c2ccccc2)c(C(=O)c2ccccn2)s1)c1ccco1	Ratio Ki (Homo sapiens [1]): 13; Ratio Ki (Homo sapiens [2]): 5
36.6 µM	> 10 µM	14.4 µM	> 10 µM	Nc1nc(-c2sc(NC(=O)c3ccco3)nc2-c2ccccc2)nc2sc3c(c12)CCCC3	–
> 10 µM	> 10 µM	> 10 µM	> 10 µM	Cc1ccc(C(=O)Nc2nc(-c3ccccc3)c(-c3nc(N)c4c5c(sc4n3)CCCC5)s2)cc1	–
0.746 µM	12 µM	5.95 µM	> 10 µM	Cc1sc2nc(-c3sc(NC(=O)c4ccco4)nc3-c3ccccc3)nc(N)c2c1C	Ratio Ki (Homo sapiens [7]): > 13; Ratio Ki (Homo sapiens [8]): 8; Ratio Ki [9]: 16
